Results taken from ChEMBL document CHEMBL2010764, “Novel alkynylphosphonate analogue of calcitriol with potent antiproliferative effects in cancer cells and lack of calcemic activity” (ACS Med Chem Lett, 2011).
pIC50: −log10 of the molar value. The source made the active and inactive calls. No cut-off for these calls is given here.

Key:
[1] = system: HN12; assay: Antiproliferative activity against human HN12 cells assessed as decrease in cell number at 1 nM after 72 hrs by hemocytometeric analysis; type: functional, cell-based
How it was run: (§1)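 Cells exposed to the test agent or isopropanol vehicle over 72 h, across 0.1–100 nM; proliferation expressed as percentage of vehicle. Experiments repeated at least three times per cell line; one-way ANOVA with Bonferroni post-test.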

[2] = system: Mus musculus; assay: Hypercalcemic activity in CF1 mouse assessed as increase in plasma calcium level at 20 ug/kg, ip qd for 5 days measured after 96 hrs; type: functional, organism-based
How it was run: (§2)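 Mice (n = 5/group) received daily intraperitoneal injections of agent or isopropanol vehicle at 5 or 20 μg/kg body weight for 5 days. Blood was taken before dosing (0 h) and at 24, 48, 72 and 96 h. Plasma calcium was read by Arsenazo III absorbance. Means ± SE; experiment repeated twice.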

[3] = system: T98G; assay: Antiproliferative activity against human T98G cells harboring scrambled shRNA assessed as decrease in cell number at 10 nM after 72 hrs by WST assay; type: functional, cell-based
How it was run: (§3)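 T98G cells transfected with VDR-silencing shRNA plasmid or scrambled shRNA plasmid. 48 h after transfection, treated with 10 nM agent or vehicle, then counted 72 h after treatment. Triplicate wells, three independent experiments; mean ± SE. VDR knockdown was checked on lysates taken 48 h after transfection with 2 or 4 μg plasmid.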

[4] = Antiproliferative activity against mouse LM05e cells assessed as decrease in cell number after 72 hrs by WST assay; type: functional, cell-based
[5] = system: T47D; assay: Antiproliferative activity against human T47D cells assessed as decrease in cell number after 72 hrs by WST assay; type: functional, cell-based
[6] = system: Mus musculus; assay: Toxicity in CF1 mouse assessed as morphological alterations in lung at 5 to 20 ug/kg, ip qd for 5 days measured after 15 days; type: organism-based; conditions: in vivo, 360 h
How it was run: (§4)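 Mice dosed intraperitoneally once daily for 5 days at 5 or 20 μg/kg in isopropanol vehicle. Liver, duodenum, lungs and kidneys were inspected visually for macroscopic morphological alterations after treatment.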

[7] = system: Mus musculus; assay: Hypercalcemic activity in CF1 mouse assessed as increase in plasma calcium level at 5 ug/kg, ip qd for 5 days measured after 96 hrs; type: functional, organism-based; how it was run: as §2
[8] = system: Mus musculus; assay: Toxicity in CF1 mouse assessed as morphological alterations in liver at 5 to 20 ug/kg, ip qd for 5 days measured after 15 days; type: organism-based; conditions: in vivo, 360 h; how it was run: as §4
[9] = system: Mus musculus; assay: Toxicity in CF1 mouse assessed as mortality at 5 ug/kg, ip qd for 5 days; type: organism-based; conditions: in vivo, 0.005 mg/kg, 120 h
How it was run: (§5)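 Mice in three groups (n = 5/group) received daily intraperitoneal injections of test agent, calcitriol, or isopropanol vehicle at 5 or 20 μg/kg body weight for 5 days. Survival was followed through the examination period, with blood sampled before dosing and at 24, 48, 72 and 96 h for plasma calcium (Arsenazo III absorbance). Liver, duodenum, lungs and kidneys were inspected macroscopically.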

[10] = system: SVEC vGPCR (Mouse); assay: Antiproliferative activity against mouse SVEC vGPCR cells assessed as decrease in cell number after 72 hrs by WST assay
[11] = Antiproliferative activity against human HN12 cells assessed as decrease in cell number after 72 hrs by WST assay; type: functional, cell-based; conditions: HN12, 72 h
[12] = system: T98G; assay: Antiproliferative activity against human T98G cells assessed as decrease in cell number after 72 hrs by WST assay; type: functional, cell-based; how it was run: as §1
[13] = system: HCT-116; assay: Antiproliferative activity against human HCT116 cells assessed as decrease in cell survival at 0.1 to 100 nM after 72 hrs by WST1 assay; type: functional, cell-based; how it was run: as §1
[14] = system: LM3; assay: Antiproliferative activity against mouse LM3 cells assessed as decrease in cell survival at 0.1 to 100 nM after 72 hrs by WST1 assay; type: functional, cell-based; how it was run: as §1
[15] = system: Mus musculus; assay: Toxicity in CF1 mouse assessed as mortality at 20 ug/kg, ip qd for 5 days; type: organism-based; conditions: in vivo, 0.02 mg/kg, 120 h; how it was run: as §5
[16] = system: Mus musculus; assay: Toxicity in CF1 mouse assessed as morphological alterations in kidney at 5 to 20 ug/kg, ip qd for 5 days measured after 15 days; type: organism-based; conditions: in vivo, 360 h; how it was run: as §4
[17] = system: T98G; assay: Antiproliferative activity against human T98G cells harboring plasmid silencing VDR assessed as decrease in cell number at 10 nM after 72 hrs by WST assay; type: functional, cell-based; how it was run: as §3
[18] = system: Mus musculus; assay: Toxicity in CF1 mouse assessed as morphological alterations in duodenum at 5 to 20 ug/kg, ip qd for 5 days measured after 15 days; type: organism-based; conditions: in vivo, 360 h; how it was run: as §4
[19] = Cmax in mouse at 5 ug/kg; type: ADME, organism-based; design: dose 5 ug/kg; conditions: in vivo, 0.005 mg/kg
[20] = AUC in mouse at 5 ug/kg; type: ADME, organism-based; conditions: plasma, 0.005 mg/kg
[21] = system: Mus musculus; assay: Hypercalcemic activity in CF1 mouse assessed as increase in plasma calcium level at 5 to 20 ug/kg, ip qd for 5 days measured after 96 hrs; type: functional, organism-based; how it was run: as §2
[22] = system: Mus musculus; assay: Toxicity in CF1 mouse assessed as mortality at 5 to 20 ug/kg, ip qd for 5 days; type: organism-based; conditions: in vivo, 120 h; how it was run: as §5

SMILES: C=C1/C(=C\C=C2/CCC[C@]3(C)[C@@H]([C@H](C)CC#CP(=O)(OCC)OCC)CC[C@@H]23)C[C@@H](O)C[C@@H]1O
- Activity [1]: Active
- Activity [2]: inactive
- Activity [3]: Active
- pIC50 [4]: 8.77
- pIC50 [5]: 8.32
- Activity [6]: Non-toxic
- Activity [7]: inactive
- Activity [8]: Non-toxic
- Activity [9]: Non-toxic
- pIC50 [10]: 6.95
- pIC50 [11]: 7.65
- pIC50 [12]: 7.44
- Activity [13]: inactive
- Activity [14]: inactive
- Activity [15]: Non-toxic
- Activity [16]: Non-toxic
- Activity [17]: Active
- Activity [18]: Non-toxic

SMILES: C=C1/C(=C\C=C2/CCC[C@]3(C)[C@@H]([C@H](C)CCCC(C)(C)O)CC[C@@H]23)C[C@@H](O)C[C@@H]1O [CALCITRIOL]
- Cmax [19]: > 10 ng/mL
- AUC [20]: > 40 ng·h/mL
- Activity [21]: Active
- Activity [22]: Toxic
